Non-standard residues stand in square brackets, D forms with d. Residues, ends and D or L forms follow the SMILES beside them. *: point of attachment. dCha = N[C@H](CC1CCCCC1)C(=O)O; Bz = O=C(c1ccccc1)*
Key:
[1] = molecular target: T1, N-formyl peptide receptor 2 (Homo sapiens, UniProt P25090); assay: Agonist activity at FRP2 (unknown origin) transfected in human HL60 cells assessed as calcium mobilization incubated for 30 mins and measured for 5 sec for 240 sec by fluorometry; format: functional, cell-based
T1 sequence (P25090 whole entry): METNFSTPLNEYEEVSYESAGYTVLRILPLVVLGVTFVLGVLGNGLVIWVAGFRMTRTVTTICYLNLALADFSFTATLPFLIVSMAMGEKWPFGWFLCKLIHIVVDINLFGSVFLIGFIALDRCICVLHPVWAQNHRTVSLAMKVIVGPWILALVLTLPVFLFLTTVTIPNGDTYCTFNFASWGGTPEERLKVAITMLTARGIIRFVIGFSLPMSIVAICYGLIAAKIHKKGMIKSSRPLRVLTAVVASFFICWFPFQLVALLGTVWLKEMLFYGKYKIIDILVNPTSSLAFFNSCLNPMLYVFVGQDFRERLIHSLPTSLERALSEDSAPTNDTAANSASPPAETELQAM
Outline: (§1)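 Stably transfected HL60 cells, with G418 dropped in the final culture round, loaded with Fluo-4 AM (1.25 µg/mL final) for 30 min at 37 °C in the dark. Cells were washed into HBSS with Ca2+/Mg2+ plus 10 mM HEPES, 2×10^5 cells/well. Compound added by injector, fluorescence (ex 485/em 538 nm) read every 5 s for 240 s at room temperature. Peak change over baseline in the first 3 min; EC50 by nonlinear regression.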

fMet-Leu-Phe receptor [2] = molecular target: T2, fMet-Leu-Phe receptor (Homo sapiens, UniProt P21462); assay: Antagonist activity against FPR1 (unknown origin) transfected in human HL60 cells assessed as calcium mobilization preincubated for 30 mins followed by fMLF addition and measured for 5 sec for 240 sec by fluorometry; format: functional, cell-based
T2 sequence (P21462 whole entry): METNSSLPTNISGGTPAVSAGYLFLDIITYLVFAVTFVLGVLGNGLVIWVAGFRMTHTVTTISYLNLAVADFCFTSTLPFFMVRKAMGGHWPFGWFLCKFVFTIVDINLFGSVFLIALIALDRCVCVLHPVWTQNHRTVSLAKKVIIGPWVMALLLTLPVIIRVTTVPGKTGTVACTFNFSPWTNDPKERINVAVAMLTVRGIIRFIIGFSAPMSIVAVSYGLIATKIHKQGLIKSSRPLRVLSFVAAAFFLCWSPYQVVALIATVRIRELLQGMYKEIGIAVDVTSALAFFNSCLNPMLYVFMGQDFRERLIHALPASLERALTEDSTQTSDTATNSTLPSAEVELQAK
Outline: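 FPR1-HL60 cells or donor neutrophils, Fluo-4 AM-loaded (1.25 µg/mL final, 30 min, 37 °C), in HBSS+/10 mM HEPES, 2×10^5 cells/well. Compound pretreatment 30 min at room temperature, then 5 nM fMLF. Peak fluorescence rise (485/538 nm) in the first 3 min was normalized to 5 nM fMLF alone (100%). IC50 from 5–6-point curves by nonlinear regression; maximal antagonist concentration ~50 μM.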

fMet-Leu-Phe receptor [3] = molecular target: T2, fMet-Leu-Phe receptor; assay: Agonist activity at FPR1 (unknown origin) transfected in human HL60 cells assessed as calcium mobilization incubated for 30 mins and measured for 5 sec for 240 sec by fluorometry; format: functional, cell-based; outline: as §1
[4] = molecular target: T1, N-formyl peptide receptor 2; assay: Antagonist activity against FPR2 (unknown origin) transfected in human HL60 cells assessed as calcium mobilization preincubated for 30 mins followed by WKYMVM addition and measured for 5 sec for 240 sec by fluorometry; format: functional, cell-based
Outline: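 FPR2-transfected HL60 cells, Fluo-4 AM-loaded (1.25 µg/mL final, 30 min, 37 °C), in HBSS+/10 mM HEPES, 2×10^5 cells/well. 30 min room-temperature compound pretreatment, then 5 nM WKYMVM. Peak fluorescence rise (485/538 nm) in the first 3 min, normalized to 5 nM WKYMVM alone (100%). IC50 by nonlinear regression of 5–6-point curves.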

fMet-Leu-Phe receptor [5] = molecular target: T2, fMet-Leu-Phe receptor; assay: Agonist activity at FPR1 in human neutrophils assessed as calcium mobilization incubated for 30 mins and measured for 5 sec for 240 sec by fluorometry; format: functional
Outline: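 Neutrophils from healthy donor blood were isolated by dextran sedimentation, Histopaque 1077 gradient and hypotonic RBC lysis. They were loaded with Fluo-4 AM (1.25 µg/mL final) for 30 min at 37 °C, then resuspended in HBSS+ with 10 mM HEPES, 2×10^5 cells/well. Compound injected; fluorescence (485/538 nm) read every 5 s for 240 s at room temperature. Peak rise over baseline in the first 3 min; EC50 by nonlinear regression.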

fMet-Leu-Phe receptor [6] = molecular target: T2, fMet-Leu-Phe receptor; assay: Antagonist activity against FPR1 in human neutrophils assessed as calcium mobilization preincubated for 30 mins followed by fMLF addition and measured for 5 sec for 240 sec by fluorometry
Neutrophil = assay: Inhibition of fMLF-induced migration of human neutrophil preincubated for 30 mins followed by fMLF stimulation and measured after 60 mins by luminescence based assay

Row | SMILES | EC50 ([1]; read-out: EC50) [µM] | IC50 (fMet-Leu-Phe receptor [2]) [µM] | EC50 (fMet-Leu-Phe receptor [3]) | IC50 [4] | EC50 (fMet-Leu-Phe receptor [5]) | IC50 (fMet-Leu-Phe receptor [6]) [µM] | EC50 [1] | IC50 (Neutrophil) [µM] | IC50 ([4]; read-out: IC50) [µM]
1 | COC(=O)[C@@H](Cc1ccccc1)NC(=O)[C@H](Cc1c[nH]c2ccccc12)NC(=O)OC(C)(C)C | 10.5 | 17.1 | Not Active | Not Active | Not Active | 12.6 | – | – | –
2 | COC(=O)[C@@H](Cc1ccccc1)NC(=O)[C@H](Cc1c[nH]c2ccccc12)NC(=O)C1CCCCC1 | – | 0.54 | Not Active | Not Active | Not Active | 3.3 | Not Active | 3.1 | –
3 | COC(=O)[C@@H](Cc1ccccc1)NC(=O)[C@@H](Cc1c[nH]c2ccccc12)NC(=O)c1ccccc1 | – | 16.5 | Not Active | Not Active | Not Active | 31.3 | Not Active | – | –
4 | COC(=O)[C@@H](Cc1ccccc1)NC(=O)[C@H](Cc1c[nH]c2ccccc12)NC(=O)CC(C)C | – | 19.6 | Not Active | Not Active | Not Active | 27.7 | Not Active | – | –
5 | COC(=O)[C@H](Cc1ccccc1)NC(=O)[C@H](Cc1c[nH]c2ccccc12)NC(=O)c1ccccc1 | – | 5.8 | Not Active | – | Not Active | 2.4 | Not Active | 1.6 | 12.3

Further lines, results first:

Row | EC50 ([1]; read-out: EC50) [µM] | IC50 (fMet-Leu-Phe receptor [2]) [µM] | EC50 (fMet-Leu-Phe receptor [3]) | IC50 [4] | EC50 (fMet-Leu-Phe receptor [5]) | IC50 (fMet-Leu-Phe receptor [6]) [µM] | EC50 [1] | IC50 (Neutrophil) [µM] | IC50 ([4]; read-out: IC50) [µM] | SMILES
6 | 10.9 | 24.7 | Not Active | Not Active | Not Active | 14.5 | – | – | – | COC(=O)[C@@H](CC(C)C)NC(=O)[C@H](Cc1c[nH]c2ccccc12)NC(=O)c1ccccc1
7 | – | 37.4 | Not Active | Not Active | Not Active | 10.9 | Not Active | – | – | COC(=O)[C@H](Cc1ccccc1)NC(=O)[C@@H](Cc1c[nH]c2ccccc12)NC(=O)c1ccccc1
8 | – | 11.7 | Not Active | Not Active | Not Active | 25.3 | Not Active | – | – | COC(=O)[C@H](NC(=O)[C@H](Cc1c[nH]c2ccccc12)NC(=O)c1ccccc1)C(C)C
9 | – | 0.67 | Not Active | Not Active | Not Active | 0.12 | Not Active | 0.62 | – | COC(=O)[C@@H](CC1CCCCC1)NC(=O)[C@H](Cc1c[nH]c2ccccc12)NC(=O)c1ccccc1 (Bz-Trp-[dCha]-OMe)
10 | – | 0.45 | Not Active | Not Active | Not Active | 0.18 | Not Active | 0.48 | – | COC(=O)[C@@H](Cc1ccccc1)NC(=O)[C@H](Cc1c[nH]c2ccccc12)NC(=O)c1ccccc1
